For assay [1], the target named is T1, ALK tyrosine kinase receptor (Homo sapiens, UniProt Q9UM73). Description: Inhibition of ALK using FL-Peptide 13, 5-FAM-KKSRGDYMTMQIG-CONH2 substrate after 60 mins by mobility shift assay.
Target sequence in this assay (Q9UM73 whole entry): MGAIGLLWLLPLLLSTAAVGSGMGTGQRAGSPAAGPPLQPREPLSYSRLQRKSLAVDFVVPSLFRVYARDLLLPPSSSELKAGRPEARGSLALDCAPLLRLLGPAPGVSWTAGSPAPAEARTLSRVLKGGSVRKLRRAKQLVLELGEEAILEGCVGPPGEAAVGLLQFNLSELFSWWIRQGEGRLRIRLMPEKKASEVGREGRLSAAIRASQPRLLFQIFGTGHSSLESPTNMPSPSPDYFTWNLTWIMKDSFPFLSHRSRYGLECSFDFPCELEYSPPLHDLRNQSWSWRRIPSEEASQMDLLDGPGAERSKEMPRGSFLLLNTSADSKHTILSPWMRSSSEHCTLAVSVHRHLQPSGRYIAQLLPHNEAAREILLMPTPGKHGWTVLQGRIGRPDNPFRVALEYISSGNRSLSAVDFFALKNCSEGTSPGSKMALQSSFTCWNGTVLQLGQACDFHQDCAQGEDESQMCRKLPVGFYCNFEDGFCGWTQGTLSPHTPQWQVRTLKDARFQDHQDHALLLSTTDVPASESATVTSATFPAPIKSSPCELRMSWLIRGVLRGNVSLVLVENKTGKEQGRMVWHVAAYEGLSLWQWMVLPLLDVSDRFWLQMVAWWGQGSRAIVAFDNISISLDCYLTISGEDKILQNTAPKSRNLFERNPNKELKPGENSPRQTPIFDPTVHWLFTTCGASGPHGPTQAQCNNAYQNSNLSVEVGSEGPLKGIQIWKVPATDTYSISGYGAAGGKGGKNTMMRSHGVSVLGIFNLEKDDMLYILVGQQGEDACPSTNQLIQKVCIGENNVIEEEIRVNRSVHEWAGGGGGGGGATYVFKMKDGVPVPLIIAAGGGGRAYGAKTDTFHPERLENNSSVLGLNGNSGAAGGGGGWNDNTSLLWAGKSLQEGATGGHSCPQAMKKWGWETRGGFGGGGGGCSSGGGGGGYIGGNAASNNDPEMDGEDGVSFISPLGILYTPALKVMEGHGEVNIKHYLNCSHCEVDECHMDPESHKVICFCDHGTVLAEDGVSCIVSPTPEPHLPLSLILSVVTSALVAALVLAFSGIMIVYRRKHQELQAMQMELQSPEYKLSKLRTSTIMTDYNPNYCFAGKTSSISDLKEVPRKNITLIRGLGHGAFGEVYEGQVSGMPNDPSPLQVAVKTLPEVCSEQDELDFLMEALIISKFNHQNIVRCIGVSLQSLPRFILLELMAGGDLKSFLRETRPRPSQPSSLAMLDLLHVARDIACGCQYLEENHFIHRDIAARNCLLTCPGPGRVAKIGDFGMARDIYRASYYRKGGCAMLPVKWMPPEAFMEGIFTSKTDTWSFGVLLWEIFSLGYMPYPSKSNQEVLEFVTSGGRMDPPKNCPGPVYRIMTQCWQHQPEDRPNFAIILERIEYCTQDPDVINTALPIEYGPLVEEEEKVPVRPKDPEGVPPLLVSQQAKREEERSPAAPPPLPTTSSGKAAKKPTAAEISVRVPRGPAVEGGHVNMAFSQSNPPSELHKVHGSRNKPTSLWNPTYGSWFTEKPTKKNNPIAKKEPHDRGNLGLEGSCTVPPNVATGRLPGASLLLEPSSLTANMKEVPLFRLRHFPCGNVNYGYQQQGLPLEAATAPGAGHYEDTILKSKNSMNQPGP
For assay [2], the target named is Tyrosine-protein kinase ITK/TSK (Homo sapiens) (UniProt Q08881). Description: Inhibition of ITK at 4 uM by mobility shift assay. The method, boiled down:
(§1)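 Tyrosine kinase panel run by a contract lab. Each enzyme was incubated with 1 mM ATP and 1 µM of its appropriate peptide substrate, and the product was then read by mobility shift.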

Assay [3] deals with Ephrin type-B receptor 4 (Homo sapiens) (UniProt P54760). Description: Inhibition of EPHB4 at 4 uM by mobility shift assay.
The target of assay [4] is Tyrosine-protein kinase receptor TYRO3 (Homo sapiens) (UniProt Q06418). Description: Inhibition of TYRO3 at 4 uM by mobility shift assay. The essentials:
as §1

Assay [5] concerns the target Platelet-derived growth factor receptor alpha (Homo sapiens) (UniProt P16234). Description: Inhibition of PDGFRa at 4 uM by mobility shift assay. The method, boiled down: as §1
For assay [6], the target named is Tyrosine-protein kinase ABL1 (Homo sapiens) (UniProt P00519). Description: Inhibition of ABL at 4 uM by mobility shift assay. The essentials: as §1
Assay [7] deals with Ephrin type-A receptor 2 (Homo sapiens) (UniProt P29317). Description: Inhibition of EPHA2 at 4 uM by mobility shift assay. The essentials:
as §1

Assay [8] addresses Vascular endothelial growth factor receptor 2 (Homo sapiens) (UniProt P35968). Description: Inhibition of KDR at 4 uM by mobility shift assay. The method, boiled down:
as §1

For assay [9], the target named is Hepatocyte growth factor receptor (Homo sapiens) (UniProt P08581). Description: Inhibition of MET at 4 uM by mobility shift assay. The essentials:
as §1

The target of assay [10] is T1, ALK tyrosine kinase receptor. Description: Inhibition of ALK at 4 uM by mobility shift assay. The method, boiled down:
as §1
Target sequence in this assay (Q9UM73 19-1620 limits assumed): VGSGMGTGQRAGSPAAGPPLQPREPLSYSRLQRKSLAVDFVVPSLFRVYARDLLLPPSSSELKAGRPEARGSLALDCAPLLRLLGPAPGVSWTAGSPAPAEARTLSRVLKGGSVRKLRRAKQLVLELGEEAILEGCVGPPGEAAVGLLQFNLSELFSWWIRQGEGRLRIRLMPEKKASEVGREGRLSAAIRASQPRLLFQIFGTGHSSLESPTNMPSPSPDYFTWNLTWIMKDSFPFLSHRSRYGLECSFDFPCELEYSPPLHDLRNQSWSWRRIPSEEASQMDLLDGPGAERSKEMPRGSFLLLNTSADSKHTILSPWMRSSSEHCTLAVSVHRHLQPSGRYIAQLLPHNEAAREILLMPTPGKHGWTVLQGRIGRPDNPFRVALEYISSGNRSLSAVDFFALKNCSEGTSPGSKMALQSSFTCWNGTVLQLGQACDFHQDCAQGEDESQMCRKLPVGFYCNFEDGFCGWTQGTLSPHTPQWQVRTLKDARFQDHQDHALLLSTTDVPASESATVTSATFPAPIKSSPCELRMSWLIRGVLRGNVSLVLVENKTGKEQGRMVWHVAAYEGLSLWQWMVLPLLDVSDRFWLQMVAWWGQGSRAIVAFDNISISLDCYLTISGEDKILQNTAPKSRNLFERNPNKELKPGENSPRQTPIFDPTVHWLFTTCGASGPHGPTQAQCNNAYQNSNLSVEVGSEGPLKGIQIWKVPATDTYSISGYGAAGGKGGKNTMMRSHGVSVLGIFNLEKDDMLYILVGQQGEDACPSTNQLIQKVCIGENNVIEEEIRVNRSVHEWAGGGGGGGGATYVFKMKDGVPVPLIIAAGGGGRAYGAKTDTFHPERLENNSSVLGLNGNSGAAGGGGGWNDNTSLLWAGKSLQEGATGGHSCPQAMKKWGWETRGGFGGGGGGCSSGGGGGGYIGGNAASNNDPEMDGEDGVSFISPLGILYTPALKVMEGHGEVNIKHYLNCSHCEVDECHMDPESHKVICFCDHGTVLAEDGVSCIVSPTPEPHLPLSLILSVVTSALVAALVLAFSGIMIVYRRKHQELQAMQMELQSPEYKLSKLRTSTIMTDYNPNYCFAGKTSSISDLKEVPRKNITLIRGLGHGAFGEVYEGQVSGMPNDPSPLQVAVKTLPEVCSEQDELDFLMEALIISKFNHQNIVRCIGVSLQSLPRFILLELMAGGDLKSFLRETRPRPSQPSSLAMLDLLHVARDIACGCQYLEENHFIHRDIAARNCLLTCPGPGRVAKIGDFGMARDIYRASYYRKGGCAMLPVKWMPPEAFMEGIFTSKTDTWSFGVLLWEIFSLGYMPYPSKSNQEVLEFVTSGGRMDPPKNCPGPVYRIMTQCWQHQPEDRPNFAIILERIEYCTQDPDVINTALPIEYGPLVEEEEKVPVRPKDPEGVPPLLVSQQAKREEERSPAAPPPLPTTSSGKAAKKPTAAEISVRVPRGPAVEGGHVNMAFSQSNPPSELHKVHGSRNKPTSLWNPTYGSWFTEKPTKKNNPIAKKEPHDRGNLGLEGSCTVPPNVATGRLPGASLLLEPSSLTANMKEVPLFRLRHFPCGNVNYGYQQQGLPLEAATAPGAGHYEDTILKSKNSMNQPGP

The target in assay [11] is Insulin-like growth factor 1 receptor (Homo sapiens) (UniProt P08069). Description: Inhibition of IGF-1R at 4 uM by mobility shift assay. The method, boiled down:
as §1

Assay [12] can be described thus: Inhibition of NPM1/ALK at 4 uM by mobility shift assay. The essentials:
as §1

Assay [13] deals with Fibroblast growth factor receptor 1 (Homo sapiens) (UniProt P11362). Description: Inhibition of FGFR1 at 4 uM by mobility shift assay. The method, boiled down:
as §1

Assay [14] deals with Tyrosine-protein kinase SYK (Homo sapiens) (UniProt P43405). Description: Inhibition of SYK at 4 uM by mobility shift assay. The essentials: as §1
The target of assay [15] is Tyrosine-protein kinase CSK (Homo sapiens) (UniProt P41240). Description: Inhibition of CSK at 4 uM by mobility shift assay. The method, boiled down: as §1
The target in assay [16] is Receptor-type tyrosine-protein kinase FLT3 (Homo sapiens) (UniProt P36888). Description: Inhibition of FLT3 at 4 uM by mobility shift assay. The method, boiled down:
as §1

Assay [17] has as its target Proto-oncogene tyrosine-protein kinase Src (Homo sapiens) (UniProt P12931). Description: Inhibition of SRC at 4 uM by mobility shift assay. The essentials: as §1
Assay [18] concerns the target Insulin receptor (Homo sapiens) (UniProt P06213). Description: Inhibition of INSR at 4 uM by mobility shift assay. The method, boiled down:
as §1

Assay [19] addresses Epidermal growth factor receptor (Homo sapiens) (UniProt P00533). Description: Inhibition of EGFR at 4 uM by mobility shift assay. The method, boiled down: as §1
For assay [20], the target named is High affinity nerve growth factor receptor (Homo sapiens) (UniProt P04629). Description: Inhibition of TRKA at 4 uM by mobility shift assay. The essentials: as §1
Assay [21] has as its target T1, ALK tyrosine kinase receptor. Description: Inhibition of EML4-ALK at 4 uM by mobility shift assay. The essentials:
as §1
Target sequence in this assay (Q9UM73 19-1620 limits assumed): as above

Assay [22] deals with Angiopoietin-1 receptor (Homo sapiens) (UniProt Q02763). Description: Inhibition of TIE2 at 4 uM by mobility shift assay. The essentials:
as §1

The target in assay [23] is Protein-tyrosine kinase 2-beta (Homo sapiens) (UniProt Q14289). Description: Inhibition of PYK2 at 4 uM by mobility shift assay. The essentials:
as §1

Assay [24] addresses Tyrosine-protein kinase JAK3 (Homo sapiens) (UniProt P52333). Description: Inhibition of JAK3 at 4 uM by mobility shift assay. The method, boiled down:
as §1

In assay [25] the target is Tyrosine-protein kinase Lck (Homo sapiens) (UniProt P06239). Description: Inhibition of LCK at 4 uM by mobility shift assay. The method, boiled down: as §1
For assay [26], the target named is T1, ALK tyrosine kinase receptor. Description: Inhibition of ALK using FL-Peptide 13, 5-FAM-KKSRGDYMTMQIG-CONH2 substrate at 10 uM after 60 mins by mobility shift assay. The essentials: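 Recombinant ALK at 42 ng/mL, with 1.5 µM fluorescent peptide substrate and ATP. Buffer: 50 mM Hepes pH 7.4, 10 mM MgCl2, 1 mM DTT, 1% protease and 1% phosphatase inhibitor cocktails, 0.01% Brij-35. Compound was added in 5% DMSO. Incubated 60 min at room temperature, then read by mobility shift.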
Target sequence in this assay (Q9UM73 19-1620 limits assumed): as above

A value given as a limit tells only on which side of the number the result lay.

Sequence of Tyrosine-protein kinase CSK (Homo sapiens) (P41240 2-450 limits assumed): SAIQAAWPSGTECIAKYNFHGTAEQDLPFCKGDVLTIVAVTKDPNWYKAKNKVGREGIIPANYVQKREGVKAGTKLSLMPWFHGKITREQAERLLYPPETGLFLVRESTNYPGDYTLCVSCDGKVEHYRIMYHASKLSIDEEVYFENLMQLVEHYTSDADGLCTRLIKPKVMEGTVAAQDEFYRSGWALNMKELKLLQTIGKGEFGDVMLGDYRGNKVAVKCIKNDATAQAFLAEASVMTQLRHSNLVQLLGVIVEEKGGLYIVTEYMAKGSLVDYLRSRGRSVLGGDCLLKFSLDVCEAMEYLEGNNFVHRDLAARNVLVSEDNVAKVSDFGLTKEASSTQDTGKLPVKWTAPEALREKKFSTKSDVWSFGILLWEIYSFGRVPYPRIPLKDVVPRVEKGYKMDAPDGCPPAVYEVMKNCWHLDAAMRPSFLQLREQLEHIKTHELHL
Sequence of Receptor-type tyrosine-protein kinase FLT3 (Homo sapiens) (P36888 whole entry): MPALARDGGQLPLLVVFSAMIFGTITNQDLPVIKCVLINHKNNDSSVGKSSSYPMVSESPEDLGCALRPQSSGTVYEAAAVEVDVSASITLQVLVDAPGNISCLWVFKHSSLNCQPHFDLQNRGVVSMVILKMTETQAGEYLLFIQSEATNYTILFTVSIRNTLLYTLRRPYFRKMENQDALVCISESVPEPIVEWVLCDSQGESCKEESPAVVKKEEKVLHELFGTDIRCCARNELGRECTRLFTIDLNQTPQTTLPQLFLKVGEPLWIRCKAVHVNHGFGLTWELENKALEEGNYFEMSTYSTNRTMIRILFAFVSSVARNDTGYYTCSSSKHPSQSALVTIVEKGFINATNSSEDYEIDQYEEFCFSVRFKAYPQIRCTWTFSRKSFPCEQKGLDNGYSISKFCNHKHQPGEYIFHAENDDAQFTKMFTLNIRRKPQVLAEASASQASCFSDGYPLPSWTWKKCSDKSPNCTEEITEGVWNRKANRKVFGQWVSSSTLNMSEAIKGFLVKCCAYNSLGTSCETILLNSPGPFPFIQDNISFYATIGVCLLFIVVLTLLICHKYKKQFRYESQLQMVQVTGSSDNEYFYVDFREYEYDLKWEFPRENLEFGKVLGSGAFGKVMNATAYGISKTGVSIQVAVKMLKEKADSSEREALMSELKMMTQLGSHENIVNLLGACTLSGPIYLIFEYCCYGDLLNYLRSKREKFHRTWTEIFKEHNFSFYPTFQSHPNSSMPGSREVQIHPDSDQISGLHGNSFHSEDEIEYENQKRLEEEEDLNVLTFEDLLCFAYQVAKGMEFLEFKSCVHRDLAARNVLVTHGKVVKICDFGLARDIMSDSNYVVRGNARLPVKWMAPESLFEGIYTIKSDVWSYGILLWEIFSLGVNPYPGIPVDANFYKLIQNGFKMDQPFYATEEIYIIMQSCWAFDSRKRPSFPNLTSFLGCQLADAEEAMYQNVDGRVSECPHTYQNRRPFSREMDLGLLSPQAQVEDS

`Cc1cc(-c2cccc(N)c2)c(/C=C2\C(=O)Nc3ccc(N)cc32)[nH]1`: the half-inhibitory concentration (IC50) (as a rule, the concentration that inhibits the measured activity by half) in assay [1] stood at 50.8 nM.

Turning to `O=[N+]([O-])c1ccc2ncnc(Nc3ccc(O)cc3)c2c1`, the half-maximal inhibitory concentration (IC50) in assay [1] was found to be 8660 nM.

Turning to `Cc1cc(-c2cccc(N)c2)c(/C=C2\C(=O)Nc3ccccc32)[nH]1`, the inhibition (in general, the relative decrease from the control value, in per cent) is 34.2% in assay [2]; 5.1% in [3]; 100% in assay [4]; 56.6% in assay [5]; 5.1% in assay [6]; 4.9% in assay [7]. Further, the inhibition in assay [8] amounted to 81.7%; in assay [9], 12.7%; in [10], 97.6%; in assay [11] it was 91.2%; in assay [12], 93.8%; in assay [13], 62.7%. Besides, the inhibition is 58.5% in assay [14]; -6.5% in [15]; 98.1% in assay [16]; 39% in [17]; 97.2% in assay [18]; -2.3% in assay [19]. Besides, the inhibition in assay [20] is 99.4%; in assay [21], 98.7%; in assay [22], 14%; in assay [23], 86.5%; in assay [24], 9%; in assay [25] it was 69.8%. The 50% inhibitory concentration (IC50) in assay [1] amounted to 61.8 nM.

In the case of `CCOC(=O)c1ccc(Nc2nc(Nc3ccc(Cl)cc3)c3nccnc3n2)cc1`, the half-inhibitory concentration (IC50) in assay [1] stood at 3470 nM.

With `Cc1cc(-c2ccc(N)cc2)c(/C=C2\C(=O)Nc3ccccc32)[nH]1`, in assay [1], the concentration for half-maximal inhibition (IC50) came to 368 nM.

Take `CN(C)S(=O)(=O)c1ccc2c(c1)/C(=C/c1cc3c([nH]1)CCCC3)C(=O)N2`: in [1], the IC50 was 850 nM.

In the case of `O=C1Nc2ccccc2/C1=C/c1c[nH]nc1-c1ccccc1`, the concentration for half-maximal inhibition (IC50) in [1] worked out at 1730 nM.

As for `NC(Cc1cc(O)c(O)cc1O)C(O)O` (stereo not given), the inhibition in assay [26] is over 50%.

In the case of `O=C1Nc2ccccc2/C1=C/c1c[nH]nc1-c1cccs1`, the inhibition in assay [26] is over 50%.

As to `Cc1cc(-c2ccc(N)cc2)c(/C=C2\C(=O)Nc3ccc(N)cc32)[nH]1`, the IC50 in assay [1] came to 68.3 nM.

`COc1cc2ncnc(Nc3ccc(O)cc3)c2cc1OC` [WHI-P131]: the half-maximal inhibitory concentration (IC50) in assay [1] came out at 2400 nM.

With `CCc1nc(/C=C2\C(=O)Nc3ccccc32)c[nH]1`, the inhibition in assay [26] was over 50%.

With `COc1cc(-c2nc3cc(C)ccn3c2/N=C/c2cc(Cl)ccc2O)ccc1O`, in assay [1], the IC50 worked out at 2400 nM.

For `Oc1ccc(-n2cccc2)cc1C(O)O`, the inhibition in assay [26] is over 50%.

On to `Cc1cc(-c2ccc(NCCN)cc2)c(/C=C2\C(=O)Nc3ccccc32)[nH]1`, for which the IC50 in [1] came out at 149 nM.

In the case of `Oc1ccc(Nc2ncnc3ccc(Br)cc23)cc1`, the half-inhibitory concentration (IC50) in assay [1] stood at 2850 nM. Also, the inhibition in [26] is over 50%.

Consider `Oc1ccc(Nc2nc(-c3ccccc3O)nc3ccccc23)cc1`, for which the IC50 in assay [1] came to 4240 nM.

Regarding `Oc1ccc(C2Oc3cc(O)cc(O)c3CC2O)cc1` (stereo not given), the inhibition in assay [26] was over 50%.

On to `Oc1c2ccccc2c2c3c(cccc13)N=N2`, for which the inhibition in [26] is over 50%.

Consider `Oc1cc(C(O)O)c2cc(Oc3ccc4nc(O)cc(C(O)O)c4c3)ccc2n1`, for which the inhibition in [26] was over 50%.

As to `CCc1nc(C)c(/C=C2\C(=O)Nc3ccccc32)[nH]1`, the IC50 in [1] was 1380 nM.

For `Cn1cc(/C=C2\C(=O)Nc3ccccc32)c2ccccc21`, the inhibition in assay [26] is over 50%.

For `CC1CN(Cc2c(-c3cccs3)[nH]c3ncccc23)CC(C)O1` (stereo not given), in [1], the IC50 was 9290 nM.

`CC(=O)COc1ccc2c(c1)O/C(=C\c1ccc([N+](=O)[O-])cc1)C2=O`: the inhibition in [26] was over 50%.

In the case of `O=C(OCc1cc(=O)oc2cc(O)c(O)cc12)c1cc2ccccc2cc1O`, the inhibition in [26] was over 50%.

With `Cc1ccc(NC2=NC(=O)/C(=C3\C(=O)Nc4ccccc43)S2)cc1`, the IC50 in assay [1] turned out to be 3750 nM.

As to `COc1cc2c(-c3ccc(O)cc3)nc3[nH]nc(C)c3c2cc1OC`, the IC50 in assay [1] is at most 99 nM.

For `O=C1c2c(cc(O)c(O)c2O)CCCC1O` (stereo not given), the inhibition in assay [26] is over 50%.

Turning to `Cc1[nH]c(/C=C2\C(=O)Nc3ccc(F)cc32)c(C)c1C(=O)O`, the IC50 in assay [1] was found to be 910 nM.

In the case of `Oc1ccccc1-c1nc(Nc2ccc(Cl)cc2)c2ccccc2n1`, the IC50 in assay [1] amounted to 6460 nM.

Take `Cc1[nH]c(/C=C2\C(=O)Nc3ccccc32)c(C)c1-c1ccc(NCCN)cc1`: the 50% inhibitory concentration (IC50) in [1] is 415 nM.

Regarding `COc1c(OCCN2CCCCC2)cc(F)c2c(-c3ccc(O)c(Cl)c3)nc3[nH]nc(C)c3c12`, in assay [1], the half-inhibitory concentration (IC50) is at most 99 nM.

As to `COc1cc(N2CCCC2)ccc1/C=C1\C(=O)NC(=O)N(c2cccnc2)C1=O`, the inhibition in [26] is over 50%.

Consider `Cc1[nH]c(/C=C2\C(=O)Nc3ccccc32)c(C)c1-c1cccc(NCCN)c1`, for which the concentration for half-maximal inhibition (IC50) in [1] came out at 604 nM.

For `Cc1cc(-c2cccc(NCCN)c2)c(/C=C2\C(=O)Nc3ccccc32)[nH]1`, in assay [1], the IC50 is 89.1 nM.

The values above are taken from ChEMBL document CHEMBL1777751, “Virtual screening and further development of novel ALK inhibitors” (Bioorg Med Chem, 2011).
